Data reported in ChEMBL document CHEMBL4610035, “Synthesis and biological evaluation of novel 3-benzylcoumarin-imidazolium salts” (Bioorg Med Chem Lett, 2020).

Experiments:
HL-60 = assay: Antiproliferative activity against human HL60 cells assessed as growth inhibition incubated up to 4 days by MTS assay; format: functional, cell-based; details: HL-60, 96 h
In short: (§1)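 Five human tumour cell lines were assayed by MTS. IC50 is the compound concentration that cuts optical density of treated cells by 50% relative to untreated cells. Mean of three independent determinations.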

SMMC-7721 [1] = assay: Antiproliferative activity against human SMMC7721 cells assessed as growth inhibition incubated up to 4 days by MTS assay; format: functional, cell-based; details: SMMC-7721, 96 h; in short: as §1
A549 = assay: Antiproliferative activity against human A549 cells assessed as growth inhibition incubated up to 4 days by MTS assay; format: functional, cell-based; details: A549, 96 h; in short: as §1
MCF7 = assay: Antiproliferative activity against human MCF7 cells assessed as growth inhibition incubated up to 4 days by MTS assay; format: functional, cell-based; details: MCF7, 96 h; in short: as §1
SW480 = assay: Antiproliferative activity against human SW480 cells assessed as growth inhibition incubated up to 4 days by MTS assay; format: functional, cell-based; details: SW480, 96 h; in short: as §1
SMMC-7721 [2] = assay: Induction of apoptosis in human SMMC7721 cells assessed as viable cells at 2 uM after 48 hrs by Annexin-V/PI-staining based flow cytometry (reference value: 96.9%); format: functional; details: SMMC-7721, 48 h, read-out: Activity
SMMC-7721 [3] = assay: Induction of apoptosis in human SMMC7721 cells assessed as early apoptotic cells at 2 uM after 48 hrs by Annexin-V/PI-staining based flow cytometry (reference value: 1.25%); format: functional
SMMC-7721 [4] = assay: Induction of apoptosis in human SMMC7721 cells assessed as late apoptotic cells at 2 uM after 48 hrs by Annexin-V/PI-staining based flow cytometry (reference value: 0.649%); format: functional
SMMC-7721 [5] = assay: Induction of apoptosis in human SMMC7721 cells assessed as necrotic cells at 2 uM after 48 hrs by Annexin-V/PI-staining based flow cytometry (reference value: 1.24%); format: functional
SMMC-7721 [6] = assay: Induction of apoptosis in human SMMC7721 cells assessed as viable cells at 4 uM after 48 hrs by Annexin-V/PI-staining based flow cytometry (reference value: 96.9%); format: functional; details: SMMC-7721, 48 h, read-out: Activity
SMMC-7721 [7] = assay: Induction of apoptosis in human SMMC7721 cells assessed as early apoptotic cells at 4 uM after 48 hrs by Annexin-V/PI-staining based flow cytometry (reference value: 1.25%); format: functional
SMMC-7721 [8] = assay: Induction of apoptosis in human SMMC7721 cells assessed as late apoptotic cells at 4 uM after 48 hrs by Annexin-V/PI-staining based flow cytometry (reference value: 0.649%); format: functional
SMMC-7721 [9] = assay: Induction of apoptosis in human SMMC7721 cells assessed as necrotic cells at 4 uM after 48 hrs by Annexin-V/PI-staining based flow cytometry (reference value: 1.24%); format: functional
SMMC-7721 [10] = assay: Induction of apoptosis in human SMMC7721 cells assessed as viable cells at 8 uM after 48 hrs by Annexin-V/PI-staining based flow cytometry (reference value: 96.9%); format: functional; details: SMMC-7721, 48 h, read-out: Activity
SMMC-7721 [11] = assay: Induction of apoptosis in human SMMC7721 cells assessed as early apoptotic cells at 8 uM after 48 hrs by Annexin-V/PI-staining based flow cytometry (reference value: 1.25%); format: functional
SMMC-7721 [12] = assay: Induction of apoptosis in human SMMC7721 cells assessed as late apoptotic cells at 8 uM after 48 hrs by Annexin-V/PI-staining based flow cytometry (reference value: 0.649%); format: functional
SMMC-7721 [13] = assay: Induction of apoptosis in human SMMC7721 cells assessed as necrotic cells at 8 uM after 48 hrs by Annexin-V/PI-staining based flow cytometry (reference value: 1.24%); format: functional
SMMC-7721 [14] = assay: Induction of cell cycle arrest in human SMMC7721 cells assessed as accumulation at G0/G1 phase at 2 uM after 24 hrs by propidium iodide staining based flow cytometric analysis (reference value: 63.71 +/- 0.31%); format: functional
SMMC-7721 [15] = assay: Induction of cell cycle arrest in human SMMC7721 cells assessed as accumulation at G0/G1 phase at 4 uM after 24 hrs by propidium iodide staining based flow cytometric analysis (reference value: 63.71 +/- 0.31%); format: functional
SMMC-7721 [16] = assay: Induction of cell cycle arrest in human SMMC7721 cells assessed as accumulation at G0/G1 phase at 8 uM after 24 hrs by propidium iodide staining based flow cytometric analysis (reference value: 63.71 +/- 0.31%); format: functional
SMMC-7721 [17] = assay: Induction of cell cycle arrest in human SMMC7721 cells assessed as accumulation at S phase at 2 uM after 24 hrs by propidium iodide staining based flow cytometric analysis (reference value: 23.26 +/- 0.57%); format: functional
SMMC-7721 [18] = assay: Induction of cell cycle arrest in human SMMC7721 cells assessed as accumulation at S phase at 4 uM after 24 hrs by propidium iodide staining based flow cytometric analysis (reference value: 23.26 +/- 0.57%); format: functional
SMMC-7721 [19] = assay: Induction of cell cycle arrest in human SMMC7721 cells assessed as accumulation at S phase at 8 uM after 24 hrs by propidium iodide staining based flow cytometric analysis (reference value: 23.26 +/- 0.57%); format: functional
SMMC-7721 [20] = assay: Induction of cell cycle arrest in human SMMC7721 cells assessed as accumulation at G2/M phase at 2 uM after 24 hrs by propidium iodide staining based flow cytometric analysis (reference value: 6.70 +/- 0.63%); format: functional
SMMC-7721 [21] = assay: Induction of cell cycle arrest in human SMMC7721 cells assessed as accumulation at G2/M phase at 4 uM after 24 hrs by propidium iodide staining based flow cytometric analysis (reference value: 6.70 +/- 0.63%); format: functional
SMMC-7721 [22] = assay: Induction of cell cycle arrest in human SMMC7721 cells assessed as accumulation at G2/M phase at 8 uM after 24 hrs by propidium iodide staining based flow cytometric analysis (reference value: 6.70 +/- 0.63%); format: functional
SMMC-7721 [23] = assay: Induction of cell cycle arrest in human SMMC7721 cells assessed as accumulation at sub-G1 phase at 2 uM after 24 hrs by propidium iodide staining based flow cytometric analysis (reference value: 3.173 +/- 0.26%); format: functional
SMMC-7721 [24] = assay: Induction of cell cycle arrest in human SMMC7721 cells assessed as accumulation at sub-G1 phase at 4 uM after 24 hrs by propidium iodide staining based flow cytometric analysis (reference value: 3.173 +/- 0.26%); format: functional
SMMC-7721 [25] = assay: Induction of cell cycle arrest in human SMMC7721 cells assessed as accumulation at sub-G1 phase at 8 uM after 24 hrs by propidium iodide staining based flow cytometric analysis (reference value: 3.173 +/- 0.26%); format: functional

With Cc1cc2c(cc1C)[n+](CC(=O)c1ccc3ccccc3c1)cn2C(c1ccccc1)c1cc2ccccc2oc1=O.[Br-] (centres undefined) the IC50 (HL-60) was 2070 nM, the IC50 (SMMC-7721 [1]) was 3770 nM and the IC50 (A549) was 4510 nM. The IC50 (MCF7) was 2040 nM, the IC50 (SW480) was 2320 nM and the viability at 2 µM (SMMC-7721 [2]) was 96.4%. The Activity (SMMC-7721 [3]) was 1.3%, the Activity (SMMC-7721 [4]) was 0.698% and the Activity (SMMC-7721 [5]) was 1.58%. It also gave a viability at 4 µM (SMMC-7721 [6]) of 93.2%, an Activity (SMMC-7721 [7]) of 4.82% and an Activity (SMMC-7721 [8]) of 1.39%. For the same molecule, the Activity (SMMC-7721 [9]) was 0.541%, the viability at 8 µM (SMMC-7721 [10]) was 60.9% and the Activity (SMMC-7721 [11]) was 25.6%. It also gave an Activity (SMMC-7721 [12]) of 11.2%, an Activity (SMMC-7721 [13]) of 2.27% and an Activity (SMMC-7721 [14]) of 65.02%. For the same molecule, the Activity (SMMC-7721 [15]) was 67.69%, the Activity (SMMC-7721 [16]) was 70.88% and the Activity (SMMC-7721 [17]) was 21.82%. For the same molecule, the Activity (SMMC-7721 [18]) was 22.47%, the Activity (SMMC-7721 [19]) was 16.42% and the Activity (SMMC-7721 [20]) was 6.92%. For the same molecule, the Activity (SMMC-7721 [21]) was 7.59%, the Activity (SMMC-7721 [22]) was 9.68% and the Activity (SMMC-7721 [23]) was 3.25%. The Activity (SMMC-7721 [24]) was 5.16% and the Activity (SMMC-7721 [25]) was 2.54%.
